{
  "source": "ChEMBL document CHEMBL4834436",
  "about": "“Discovery of the S1P2 Antagonist GLPG2938 (1-[2-Ethoxy-6-(trifluoromethyl)-4-pyridyl]-3-[[5-methyl-6-[1-methyl-3-(trifluoromethyl)pyrazol-4-yl]pyridazin-3-yl]methyl]urea), a Preclinical Candidate for the Treatment of Idiopathic Pulmonary Fibrosis” (J Med Chem, 2021)",
  "key": {"[1]": {"biological_target": "T1, Sphingosine 1-phosphate receptor 2 (Homo sapiens, UniProt O95136)", "T1 sequence (O95136 whole entry)": "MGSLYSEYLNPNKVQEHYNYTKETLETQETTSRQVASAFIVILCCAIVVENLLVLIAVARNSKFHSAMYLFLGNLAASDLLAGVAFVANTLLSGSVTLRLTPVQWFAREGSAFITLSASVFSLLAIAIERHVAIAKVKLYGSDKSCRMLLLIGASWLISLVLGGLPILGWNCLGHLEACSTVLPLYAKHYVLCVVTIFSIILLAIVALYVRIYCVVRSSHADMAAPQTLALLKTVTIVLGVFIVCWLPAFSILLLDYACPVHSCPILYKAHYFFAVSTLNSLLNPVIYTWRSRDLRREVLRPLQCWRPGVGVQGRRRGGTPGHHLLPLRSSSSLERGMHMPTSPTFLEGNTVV", "experiment": "Antagonist activity at human S1P2 receptor expressed in CHO cells assessed as EC80 S1P-induced calcium flux measured for 3 mins by fluorescence assay", "type": "functional, cell-based", "procedure,_shortened": "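Same dye-loaded, starved human S1P2-CHO cells; after agonist readout, 15 min at 37 °C, then stimulated with S1P at EC80, fluorescence read 3 min. Max/baseline ratio normalized to vehicle and S1P EC80. 10-point 1/3 dilutions from 20 μM final; IC50 derived; geometric mean of ≥2 runs.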"}, "[2]": {"biological_target": "T1, Sphingosine 1-phosphate receptor 2", "experiment": "Antagonist activity at recombinant human S1P2 receptor expressed in CHO cells assessed as EC80 S1P-induced activation incubated for 4 hrs in presence of [35S]GTPgammaS by Topcount reader", "type": "functional, cell-based", "procedure,_shortened": "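Membranes from stable lines overexpressing recombinant human S1P2, preincubated with PVT-WGA SPA beads, mixed with compound serial dilutions, [35S]GTPγS and S1P at EC80. Incubated 4 h at room temperature, centrifuged, scintillation counted. Antagonist mode; IC50 as geometric mean of ≥2 runs.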"}, "[3]": {"biological_target": "T1, Sphingosine 1-phosphate receptor 2", "experiment": "Antagonist activity at recombinant human S1P2 receptor in HFL1 cells assessed as inhibition of EC80 S1P-induced IL8 release incubated for 16 to 24 hrs in absence of HSA by ELISA", "type": "functional, cell-based", "procedure,_shortened": "(§1)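 HFL-1 lung fibroblasts seeded in 96- or 384-well plates, then medium replaced by starvation medium with 1% heat-inactivated FBS, ±1.95% HSA (2% HSA condition), 16–24 h. 10-point 1/3 dilutions, 30 μM top final, 1 h, then S1P at EC80 (without HSA: 1 μM 96-well or 0.5 μM 384-well; with HSA: 5 or 2 μM).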"}, "[4]": {"experiment": "Intrinsic clearance unbound in mouse liver microsomes at 1 uM […] by LC-MS/MS analysis", "type": "ADME, Microsome"}, "[5]": {"biological_target": "T1, Sphingosine 1-phosphate receptor 2", "experiment": "Antagonist activity at recombinant human S1P2 receptor in HFL1 cells assessed as inhibition of EC80 S1P-induced IL8 release incubated for 16 to 24 hrs in presence of 2% HSA by ELISA", "type": "functional, cell-based", "procedure,_shortened": "as §1"}, "[6]": {"experiment": "Intrinsic clearance unbound in human liver microsomes at 1 uM […] by LC-MS/MS analysis", "type": "ADME, Microsome"}, "[7]": {"experiment": "Half life in CD1 mouse at 1 mg/kg, iv measured up to 24 hrs by LC-MS/MS analysis", "type": "ADME, organism-based", "details": "in vivo", "procedure,_shortened": "(§2)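 Male CD1 mice, composite design, n = 6 per route; iv 1 mg/kg in PEG200/water 60/40, oral gavage 5 mg/kg in Tween 80/MC 0.5% or PEG400/MC 0.5% after ≥12 h fast. Li-heparin blood sampled to 24 h, plasma by LC-MS/MS; noncompartmental analysis. Plasma protein binding: 5 μM compound, 4 h incubation.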"}, "[8]": {"experiment": "Half life in Sprague-Dawley rat at 1 mg/kg, iv measured up to 24 hrs by LC-MS/MS analysis", "type": "ADME, organism-based", "details": "in vivo", "procedure,_shortened": "(§3)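 Male Sprague-Dawley rats (6–8 weeks), n = 3 per route; iv bolus 1 mg/kg in PEG200/water 60/40; gavage 5 or 10 mg/kg in PEG400/MC 0.5% after ≥12 h fast. Li-heparin plasma sampled to 24 h, LC-MS/MS, noncompartmental analysis. Plasma protein binding: 5 μM compound, 4 h incubation.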"}, "[9]": {"experiment": "Half life in beagle dog at 1 mg/kg, iv measured up to 24 hrs by LC-MS/MS analysis", "type": "ADME, organism-based, Canis lupus familiaris", "details": "in vivo", "procedure,_shortened": "(§4)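 Non-naive male Beagle dogs (n = 3) given 1 mg/kg iv as 10 min infusion; after 3-day washout, oral gavage 5 or 1 mg/kg in PEG400/MC 0.5% or MC 0.5% after ≥12 h fast. Jugular or cephalic blood into lithium heparin to 24 h; plasma analysed. Plasma protein binding: 5 μM compound, 4 h incubation.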"}, "[10]": {"experiment": "Clearance in CD1 mouse at 1 mg/kg, iv measured up to 24 hrs by LC-MS/MS analysis", "type": "ADME, organism-based", "details": "in vivo", "procedure,_shortened": "as §2"}, "[11]": {"experiment": "Clearance in Sprague-Dawley rat at 1 mg/kg, iv measured up to 24 hrs by LC-MS/MS analysis", "type": "ADME, organism-based", "details": "in vivo", "procedure,_shortened": "as §3"}, "[12]": {"experiment": "Clearance in beagle dog at 1 mg/kg, iv measured up to 24 hrs by LC-MS/MS analysis", "type": "ADME, organism-based, Canis lupus familiaris", "details": "in vivo", "procedure,_shortened": "as §4"}, "[13]": {"experiment": "Volume of distribution at steady state in CD1 mouse at 1 mg/kg, iv measured up to 24 hrs by LC-MS/MS analysis", "type": "ADME, organism-based", "details": "in vivo, read-out: Vdss", "procedure,_shortened": "as §2"}, "[14]": {"experiment": "Volume of distribution at steady state in Sprague-Dawley rat at 1 mg/kg, iv measured up to 24 hrs by LC-MS/MS analysis", "type": "ADME, organism-based", "details": "in vivo, read-out: Vdss", "procedure,_shortened": "as §3"}, "[15]": {"experiment": "Volume of distribution at steady state in beagle dog at 1 mg/kg, iv measured up to 24 hrs by LC-MS/MS analysis", "type": "ADME, organism-based, Canis lupus familiaris", "details": "in vivo, read-out: Vdss", "procedure,_shortened": "as §4"}, "[16]": {"experiment": "Oral bioavailability in CD1 mouse at 5 mg/kg measured up to 24 hrs by LC-MS/MS analysis", "type": "ADME, organism-based", "details": "in vivo", "procedure,_shortened": "as §2"}, "[17]": {"experiment": "Oral bioavailability in Sprague-Dawley rat at 5 mg/kg measured up to 24 hrs by LC-MS/MS analysis", "type": "ADME, organism-based", "details": "in vivo", "procedure,_shortened": "as §3"}, "[18]": {"experiment": "Plasma protein binding CD1 mouse plasma at 5 uM incubated for 4 hrs", "type": "ADME, cell-free", "details": "read-out: PPB (converted)", "procedure,_shortened": "as §2"}, "[19]": {"experiment": "Plasma protein binding Sprague-Dawley rat plasma at 5 uM incubated for 4 hrs", "type": "ADME, cell-free", "details": "read-out: PPB (converted)", "procedure,_shortened": "as §3"}, "[20]": {"experiment": "Plasma protein binding beagle dog plasma at 5 uM incubated for 4 hrs", "type": "ADME, cell-free, Canis lupus familiaris", "details": "read-out: PPB (converted)", "procedure,_shortened": "as §4"}, "[21]": {"experiment": "Thermodynamic solubility in FaSSGF at pH 1.6", "type": "physicochemical", "details": "read-out: Therm_solubility"}, "[22]": {"experiment": "Thermodynamic solubility in FaSSIF", "type": "physicochemical", "details": "read-out: Therm_solubility"}, "Fibroblast": {"system": "Fibroblast", "experiment": "Prevention of S1P-induced human pulmonary fibroblasts contraction in collagen gel lattice mixture pretreated with TGFbeta for 72 hrs followed by treated at 0.5 to 5 uM compound incubated for 2 hrs then treated with S1P for 1 hr", "type": "functional, cell-based", "details": "dose 0.5-5 µM, time 96.0 hrs, in the assay text read “96 hrs” for “72 hrs”", "procedure,_shortened": "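Normal human lung fibroblasts pretreated 4 days with 1 ng/mL TGF-β, embedded in neutralized collagen I gels (200,000 cells/gel), kept 72 h in serum-free FGM with TGF-β for stress build-up. Compound added for 2 h, then 1 μM S1P; gels released and incubated 1 h at 37 °C; gel area imaged. Mean with 95% CI.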"}, "Mus musculus": {"system": "Mus musculus", "experiment": "Antifibrotic activity against intranasal bleomycin-induced C57BL/6 mouse lung fibrosis model assessed as reduction in Ashcroft score at 1 to 10 mg/kg, po twice daily for 14 days", "type": "functional, organism-based", "details": "dose 1-10 mg/kg, time 14.0 day", "procedure,_shortened": "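Male C57BL/6 mice (7–8 weeks on arrival, one week acclimation) given bleomycin intranasally; prophylactic oral dosing twice daily for 14 days. Lungs scored histologically by Matsuse-modified Ashcroft score; 14–15 mice per group; Mann–Whitney vs bleomycin/vehicle.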"}, "[23]": {"biological_target": "Voltage-gated inwardly rectifying potassium channel KCNH2 (Homo sapiens, UniProt Q12809)", "sequence (Q12809 whole entry)": "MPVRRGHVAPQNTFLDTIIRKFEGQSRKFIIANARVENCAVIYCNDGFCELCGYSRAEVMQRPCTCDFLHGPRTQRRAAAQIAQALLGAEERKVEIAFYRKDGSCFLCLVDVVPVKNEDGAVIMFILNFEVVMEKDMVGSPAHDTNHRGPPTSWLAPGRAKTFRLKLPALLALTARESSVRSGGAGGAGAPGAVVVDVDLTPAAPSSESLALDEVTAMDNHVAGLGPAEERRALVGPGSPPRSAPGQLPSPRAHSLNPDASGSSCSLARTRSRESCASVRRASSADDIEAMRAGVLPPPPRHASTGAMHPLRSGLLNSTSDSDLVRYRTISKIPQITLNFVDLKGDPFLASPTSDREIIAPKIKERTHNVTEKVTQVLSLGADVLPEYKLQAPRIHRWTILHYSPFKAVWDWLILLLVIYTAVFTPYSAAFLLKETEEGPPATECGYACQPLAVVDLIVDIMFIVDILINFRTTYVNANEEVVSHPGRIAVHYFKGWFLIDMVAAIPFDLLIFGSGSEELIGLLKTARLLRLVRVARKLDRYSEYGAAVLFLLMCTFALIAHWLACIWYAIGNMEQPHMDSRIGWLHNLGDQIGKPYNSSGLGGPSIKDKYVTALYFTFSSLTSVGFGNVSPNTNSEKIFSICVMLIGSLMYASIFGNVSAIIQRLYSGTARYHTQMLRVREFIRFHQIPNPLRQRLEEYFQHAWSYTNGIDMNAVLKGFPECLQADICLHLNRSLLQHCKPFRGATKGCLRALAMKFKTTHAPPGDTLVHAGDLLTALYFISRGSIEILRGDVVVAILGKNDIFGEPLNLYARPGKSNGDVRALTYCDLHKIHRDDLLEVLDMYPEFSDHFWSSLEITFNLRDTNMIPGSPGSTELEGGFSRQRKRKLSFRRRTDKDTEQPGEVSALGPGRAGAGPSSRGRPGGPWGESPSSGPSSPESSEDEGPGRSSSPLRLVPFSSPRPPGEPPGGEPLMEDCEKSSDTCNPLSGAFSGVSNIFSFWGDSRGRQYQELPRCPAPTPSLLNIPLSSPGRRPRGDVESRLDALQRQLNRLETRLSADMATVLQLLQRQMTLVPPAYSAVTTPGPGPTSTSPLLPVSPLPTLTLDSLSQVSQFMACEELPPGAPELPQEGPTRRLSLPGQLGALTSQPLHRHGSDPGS", "experiment": "Inhibition of human ERG"}, "[24]": {"biological_target": "T1, Sphingosine 1-phosphate receptor 2", "experiment": "Antagonist activity at recombinant human S1P2 receptor in HFL1 cells assessed as inhibition of EC80 S1P-induced IL8 release measured as unbound concentration incubated for 16 to 24 hrs in presence of 2% HSA by ELISA", "type": "functional, cell-based", "details": "filed as antagonist, time 16-24 hrs", "procedure,_shortened": "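IL8 IC50 from the 2% HSA condition converted to free IC50 = IC50 × fu,medium, where fu,medium is estimated from human plasma protein binding fraction unbound and the serum percentage used in the assay.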"}},
  "note": "Calls of active or inactive are those of the source. No cut-off for these calls is given here.",
  "data": [
    {"smiles": "CCOc1cc(NC(=O)NCc2cc(C)c(-c3cn(C)nc3C(F)(F)F)nn2)cc(C(F)(F)F)n1", "values": [
      {"measurement": "IC50", "setting": "[1]", "value": 8.8, "unit": "µM"},
      {"measurement": "IC50", "setting": "[2]", "value": 29, "unit": "µM"},
      {"measurement": "IC50", "setting": "[3]", "value": 0.029, "unit": "µM"},
      {"measurement": "CL free", "setting": "[4]", "value": 140, "unit": "mL/min/kg"},
      {"measurement": "IC50", "setting": "[5]", "value": 0.087, "unit": "µM"},
      {"measurement": "CL free", "setting": "[6]", "value": "< 38.3", "unit": "mL/min/kg"},
      {"measurement": "half-life", "setting": "[7]", "value": 2.3, "unit": "h"},
      {"measurement": "half-life", "setting": "[8]", "value": 2.7, "unit": "h"},
      {"measurement": "half-life", "setting": "[9]", "value": 7.6, "unit": "h"},
      {"measurement": "clearance", "setting": "[10]", "value": 4, "unit": "mL/min/kg"},
      {"measurement": "clearance", "setting": "[11]", "value": 1.52, "unit": "mL/min/kg"},
      {"measurement": "clearance", "setting": "[12]", "value": 1.67, "unit": "mL/min/kg"},
      {"measurement": "Vd", "setting": "[13]", "value": 0.81, "unit": "L/kg"},
      {"measurement": "Vd", "setting": "[14]", "value": 0.35, "unit": "L/kg"},
      {"measurement": "Vd", "setting": "[15]", "value": 1.1, "unit": "L/kg"},
      {"measurement": "bioavailability", "setting": "[16]", "value": 64, "unit": "%"},
      {"measurement": "bioavailability", "setting": "[17]", "value": 29, "unit": "%"},
      {"measurement": "fraction unbound at 4 h, 5 µM", "setting": "[18]", "value": 0.001},
      {"measurement": "fraction unbound at 4 h, 5 µM", "setting": "[19]", "value": "< 0.001"},
      {"measurement": "fraction unbound at 4 h, 5 µM", "setting": "[20]", "value": 0.003},
      {"measurement": "solubility thermodynamic", "setting": "[21]", "value": 2.7, "unit": "µg/mL"},
      {"measurement": "solubility thermodynamic", "setting": "[22]", "value": 23, "unit": "µg/mL"},
      {"measurement": "Activity", "setting": "Fibroblast", "value": "Active"},
      {"measurement": "Activity", "setting": "Mus musculus", "value": "Active"},
      {"measurement": "inhibition (INH)", "setting": "[23]", "value": "Not Active"},
      {"measurement": "fIC50", "setting": "[24]", "value": 0.6, "unit": "nM"}
    ]}
  ]
}
